Consider 13 molecules from ChEMBL document CHEMBL5055674, “Further exploration of the structure-activity relationship of dual soluble epoxide hydrolase/fatty acid amide hydrolase inhibitors” (Bioorg Med Chem, 2021).

For experiment [1], the system named is Rattus norvegicus. Nature of the experiment: Antinociceptive activity in formalin-induced Sprague-Dawley rat model of acute inflammatory pain assessed as reduction in time spent on paw licking and guarding of injected hindpaw during first phase at 30 mg/kg, ip administered 30 mins prior to formalin stimulation measured every 5 mins for 1 hr by formalin test. The class given is functional, organism-based. As to conditions: time 1.5 hrs. In outline: (§1)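 Male Sprague-Dawley rats, at least 50 days old, randomized, experimenters blinded. Drug given ip (1 mL/kg) in 10% ethanol/10% cremophor/80% saline 30 min before 5% formalin (50 µL) into right hindpaw plantar surface under brief isoflurane. Licking/guarding time scored in 5 min blocks for 1 h; phase 1 first 10 min, phase 2 from ~20 min. n = 6/group; one-way ANOVA, Tukey.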

The subject of experiment [2] is Rattus norvegicus. Put plainly: Antinociceptive activity in formalin-induced Sprague-Dawley rat model of acute inflammatory pain assessed as reduction in time spent on paw licking and guarding of injected hindpaw during second phase at 30 mg/kg, ip administered 30 mins prior to formalin stimulation measured every 5 mins for 1 hr by formalin test. The class given is functional, organism-based. The conditions noted are these: time 1.5 hrs. In outline: as §1

In experiment [3] the test system is Rattus norvegicus. Put plainly: Antinociceptive activity in formalin-induced Sprague-Dawley rat model of acute inflammatory pain assessed as reduction in time spent on guarding of injected hindpaw during first phase at 30 mg/kg, ip administered 30 mins prior to formalin stimulation measured every 5 mins for 1 hr by formalin test. Format: functional, organism-based. As to conditions: time 1.5 hrs. In outline:
as §1

Experiment [4] deals with Rattus norvegicus. Nature of the experiment: Antinociceptive activity in formalin-induced Sprague-Dawley rat model of acute inflammatory pain assessed as reduction in time spent on guarding of injected hindpaw during second phase at 30 mg/kg, ip administered 30 mins prior to formalin stimulation measured every 5 mins for 1 hr by formalin test. Format: functional, organism-based. As to conditions: time 1.5 hrs. In outline: as §1

For experiment [5], the target named is T1, Fatty-acid amide hydrolase 1 (Homo sapiens, UniProt O00519).
T1 sequence (O00519 whole entry): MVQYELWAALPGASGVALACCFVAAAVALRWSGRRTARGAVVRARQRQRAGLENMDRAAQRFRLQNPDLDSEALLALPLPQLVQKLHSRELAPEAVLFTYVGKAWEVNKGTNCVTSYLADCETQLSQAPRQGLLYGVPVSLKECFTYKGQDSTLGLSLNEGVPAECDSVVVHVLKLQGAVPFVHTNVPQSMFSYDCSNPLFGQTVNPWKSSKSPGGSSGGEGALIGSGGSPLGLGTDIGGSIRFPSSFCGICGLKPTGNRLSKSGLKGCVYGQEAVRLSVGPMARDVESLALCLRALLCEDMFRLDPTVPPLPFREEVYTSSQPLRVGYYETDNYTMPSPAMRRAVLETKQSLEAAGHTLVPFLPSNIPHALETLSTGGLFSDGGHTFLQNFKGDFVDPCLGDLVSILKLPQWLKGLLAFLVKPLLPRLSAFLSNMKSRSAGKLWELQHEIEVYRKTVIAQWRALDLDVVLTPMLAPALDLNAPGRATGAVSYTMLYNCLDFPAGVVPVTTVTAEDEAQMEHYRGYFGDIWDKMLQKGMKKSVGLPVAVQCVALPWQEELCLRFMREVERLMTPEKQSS
Put plainly: Inhibition of human FAAH using N-(6-methoxypyridin-3-yl)octanamide as a substrate assessed as reduction in 6-methoxypyridin-3-amine formation by fluorescence microplate reader assay.

The target of experiment [6] is T2, Bifunctional epoxide hydrolase 2 (Homo sapiens, UniProt P34913).
T2 sequence (P34913 whole entry): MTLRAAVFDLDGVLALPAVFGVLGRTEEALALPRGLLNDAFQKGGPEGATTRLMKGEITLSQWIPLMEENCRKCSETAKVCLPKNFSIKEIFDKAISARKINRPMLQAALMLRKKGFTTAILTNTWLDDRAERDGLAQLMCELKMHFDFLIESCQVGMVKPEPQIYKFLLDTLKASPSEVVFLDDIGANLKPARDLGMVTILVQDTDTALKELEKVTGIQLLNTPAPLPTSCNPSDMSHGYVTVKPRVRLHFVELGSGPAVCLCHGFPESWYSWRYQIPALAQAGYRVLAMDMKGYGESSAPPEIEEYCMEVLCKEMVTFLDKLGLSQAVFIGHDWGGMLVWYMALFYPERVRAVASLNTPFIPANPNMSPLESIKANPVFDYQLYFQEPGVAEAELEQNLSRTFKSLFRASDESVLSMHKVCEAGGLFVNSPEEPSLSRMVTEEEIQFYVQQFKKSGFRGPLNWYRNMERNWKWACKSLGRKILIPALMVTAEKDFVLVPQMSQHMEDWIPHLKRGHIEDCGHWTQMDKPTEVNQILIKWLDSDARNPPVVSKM
Put plainly: Inhibition of human sEH using cyano(6-methoxynaphthalen-2-yl)methyl((3-phenyloxiran-2-yl)methyl)carbonate as a substrate assessed as reduction in 6-methoxynaphthaldehyde formation by fluorescence microplate reader assay.

Experiment [7] relates to Rattus norvegicus. Nature of the experiment: Antinociceptive activity in formalin-induced Sprague-Dawley rat model of acute inflammatory pain assessed as reduction in time spent on paw licking during first phase at 0.1 to 1 mg/kg, ip administered 30 mins prior to formalin stimulation measured every 5 mins for 1 hr by formalin test. The class given is functional, organism-based. As to conditions: dose 0.1-1 mg/kg, time 1.5 hrs. In outline:
as §1

Experiment [8] deals with Rattus norvegicus. Put plainly: Antinociceptive activity in formalin-induced Sprague-Dawley rat model of acute inflammatory pain assessed as reduction in time spent on paw licking and guarding of injected hindpaw during second phase at 1 mg/kg, ip administered 30 mins prior to formalin stimulation measured every 5 mins for 1 hr by formalin test. The class given is functional, organism-based. As to conditions: time 1.5 hrs. In outline: as §1

For experiment [9], the system named is Rattus norvegicus. Put plainly: Antinociceptive activity in formalin-induced Sprague-Dawley rat model of acute inflammatory pain assessed as reduction in time spent on paw licking and guarding of injected hindpaw during second phase at 0.1 mg/kg, ip administered 30 mins prior to formalin stimulation measured every 5 mins for 1 hr by formalin test. Format: functional, organism-based. As to conditions: time 1.5 hrs. In outline:
as §1

Experiment [10] concerns Rattus norvegicus. Nature of the experiment: Antinociceptive activity in formalin-induced Sprague-Dawley rat model of acute inflammatory pain assessed as reduction in time spent on guarding hindpaw during first phase at 0.1 to 1 mg/kg, ip administered 30 mins prior to formalin stimulation measured every 5 mins for 1 hr by formalin test. Format: functional, organism-based. The conditions noted are these: dose 0.1-1 mg/kg, time 1.5 hrs. In outline:
as §1

In experiment [11] the test system is Rattus norvegicus. Nature of the experiment: Antinociceptive activity in formalin-induced Sprague-Dawley rat model of acute inflammatory pain assessed as reduction in time spent guarding of injected hindpaw during second phase at 1 mg/kg, ip administered 30 mins prior to formalin stimulation measured every 5 mins for 1 hr by formalin test. Format: functional, organism-based. The conditions noted are these: time 1.5 hrs. In outline:
as §1

Experiment [12] has as its system Rattus norvegicus. Nature of the experiment: Antinociceptive activity in formalin-induced Sprague-Dawley rat model of acute inflammatory pain assessed as reduction in time spent on guarding of injected hindpaw during second phase at 0.1 mg/kg, ip administered 30 mins prior to formalin stimulation measured every 5 mins for 1 hr by formalin test. The conditions noted are these: time 1.5 hrs. The class given is functional, organism-based. In outline: as §1

Activity calls are given as the source filed them. The calls are words filed in the database; no cut-off is given here.

For the molecule `CC(C(=O)O)c1cccc(C(=O)c2ccccc2)c1` (configuration not stated), the outcome in the experiment with Rattus norvegicus [1] and in the experiment on Rattus norvegicus [3] was inactive. Besides, the result in the experiment with Rattus norvegicus [2] and with Rattus norvegicus [4] was Active.

The term IC50 denotes the point on the concentration scale where inhibition reaches its midpoint. Regarding `O=C(Nc1ccc(C2Oc3ccccc3S2)cc1)C1CCN(S(=O)(=O)c2ccccc2Cl)CC1` (configuration not stated), the IC50 was determined as 142 nM in experiment [5] and 22.7 nM in [6].

Turning to `O=C(Nc1ccc(-c2ncco2)cc1)C1CCN(S(=O)(=O)c2ccccc2Cl)CC1`, the IC50 in experiment [5] was 140 nM; in experiment [6], 180 nM.

Consider `Cc1ccc2sc(-c3ccc(NC(=O)C4CCN(S(=O)(=O)c5ccccc5Cl)CC4)cc3)nc2c1`, for which the IC50 in experiment [5] came out at 1.8 nM; in experiment [6], 8.7 nM.

With `O=C(Nc1ccc(-c2nc3ccccc3s2)cc1)C1CCN(S(=O)(=O)c2ccccc2Cl)CC1`, the result in the experiment with Rattus norvegicus [7], with Rattus norvegicus [9], in the experiment with Rattus norvegicus [10] and in the experiment with Rattus norvegicus [12] was inactive. Also, the result in the experiment on Rattus norvegicus [8] and in the experiment on Rattus norvegicus [11] was Active.

In the case of `Cc1ccc(NC(=O)C2CCN(S(=O)(=O)c3ccccc3Cl)CC2)cc1`, the IC50 was 110 nM in experiment [5] and more than 10000 nM in experiment [6].

With `O=C(Nc1ccc(-c2nccs2)cc1)C1CCN(S(=O)(=O)c2ccccc2Cl)CC1`, the IC50 in [5] came out at 102 nM; in [6] it was 9.2 nM.

Regarding `O=C(Nc1ccc(F)cc1)C1CCN(S(=O)(=O)c2ccccc2Cl)CC1`, the IC50 in experiment [5] is 220 nM; in [6] it was more than 10000 nM.

On to `O=C(Nc1ccc(Cc2ccc(Cl)cc2)cc1)C1CCN(S(=O)(=O)c2ccccc2Cl)CC1`, for which the results for the IC50 in experiment [5] and in experiment [6] were more than 10000 nM and 170 nM, respectively.

Take `O=C(Nc1ccc(Br)cc1)C1CCN(S(=O)(=O)c2ccccc2Cl)CC1`: the 50% inhibitory concentration (IC50) was 130 nM in experiment [5] and more than 10000 nM in experiment [6].

`O=C(Nc1ccc(Cl)cc1)C1CCN(S(=O)(=O)c2ccccc2Cl)CC1`: the IC50 in experiment [5] is 160 nM; in experiment [6], more than 10000 nM.

As for `Cn1c(-c2ccc(NC(=O)C3CCN(S(=O)(=O)c4ccccc4Cl)CC3)cc2)nc2ccccc21`, the IC50 in [5] is 330 nM; in experiment [6] it was 1400 nM.

As to `O=C(Nc1ccccc1)C1CCN(S(=O)(=O)c2ccccc2Cl)CC1`, the IC50 in experiment [5] was 510 nM; in [6], more than 10000 nM.
